TRPC6 inh: mouse TRPC6 channel inhibitors, primary screen, cell-based, HEK293, membrane potential dye; B-score at 10 µM; Short transient receptor potential channel 6 (Mus musculus), Q61143; 310,000 compounds, 1.1% hits; ACh-evoked depolarization; active compounds read low;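 active means B-score under library mean minus 3 SD, initial fluorescence not abnormally high, positive integrated signal ratio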;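 further: B-score derived from integrated fluorescence ratio over the kinetic read; more negative B-score means stronger inhibition of depolarization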
TRPC4 potent: positive allosteric modulators of TRPC4, primary screen, cell-based, mouse TRPC4beta, HEK293 mu-opioid, Fluo-4 calcium | 310,000 compounds, 0.42% hits | Short transient receptor potential channel 4 (Mus musculus), Q9QUQ5 | DAMGO EC20, Fluo-4 Ca2+ flux; active compounds read high | B-score at 10 µM;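 active means B-score of calcium response area above 5 SD of library B-scores, with initial fluorescence ratio within 5 SD of library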;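 further: B-score of integrated fluorescence ratio over time as area under calcium response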
Target sequence (Q9QUQ5 whole entry, looked up): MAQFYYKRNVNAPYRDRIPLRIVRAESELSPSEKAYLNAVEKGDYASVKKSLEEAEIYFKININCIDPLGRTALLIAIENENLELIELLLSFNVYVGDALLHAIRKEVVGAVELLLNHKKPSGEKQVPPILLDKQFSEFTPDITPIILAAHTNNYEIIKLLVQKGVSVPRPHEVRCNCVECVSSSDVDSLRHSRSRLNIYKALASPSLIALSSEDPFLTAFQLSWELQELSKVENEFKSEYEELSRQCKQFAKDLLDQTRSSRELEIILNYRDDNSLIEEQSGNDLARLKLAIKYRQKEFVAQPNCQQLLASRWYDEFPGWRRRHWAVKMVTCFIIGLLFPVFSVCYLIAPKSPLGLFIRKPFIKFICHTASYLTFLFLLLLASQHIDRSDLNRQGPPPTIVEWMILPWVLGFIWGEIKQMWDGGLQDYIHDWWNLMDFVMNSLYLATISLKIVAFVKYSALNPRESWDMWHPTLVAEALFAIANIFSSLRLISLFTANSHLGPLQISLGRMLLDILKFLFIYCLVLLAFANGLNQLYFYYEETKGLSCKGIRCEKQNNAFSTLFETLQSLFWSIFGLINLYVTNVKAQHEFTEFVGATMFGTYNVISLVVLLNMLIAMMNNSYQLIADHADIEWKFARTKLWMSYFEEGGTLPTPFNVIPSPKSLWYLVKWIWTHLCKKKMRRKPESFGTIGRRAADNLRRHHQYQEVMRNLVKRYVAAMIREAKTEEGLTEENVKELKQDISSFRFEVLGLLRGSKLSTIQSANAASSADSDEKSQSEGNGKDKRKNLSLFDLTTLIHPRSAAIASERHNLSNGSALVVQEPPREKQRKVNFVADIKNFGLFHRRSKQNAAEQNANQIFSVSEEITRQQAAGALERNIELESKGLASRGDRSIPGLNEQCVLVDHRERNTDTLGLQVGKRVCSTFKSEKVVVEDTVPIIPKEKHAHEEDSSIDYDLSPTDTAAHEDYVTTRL
TRPC4 block: inhibitors of mouse TRPC4 channel, primary screen, Fluo4 calcium, HEK293 TRPC4beta/mu-opioid cells. Short transient receptor potential channel 4 (Mus musculus), Q9QUQ5. AID 2247, 2010. 300,000 compounds, 0.39% hits. B-score at 10 µM. DAMGO-evoked Fluo4 calcium flux; active compounds read low;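 active means B-score over 3 SD under the library average, no early fluorescence shift, positive overall ratio signal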
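System: stable TRPC4beta/mu-opioid receptor HEK293 cells; Dosing: single-point compound dosing; Measured by: Fluo4 Ca2+ flux fluorescence; Read-out basis: per-well B score of integrated baseline-normalized Fluo4 ratio.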
TRPC4 agonist: activators of mouse TRPC4 channel, primary screen, Fluo4 calcium, HEK293 TRPC4beta/mu-opioid cells; B-score at 10 µM; Fluo4 calcium fluorescence; active compounds read high; Short transient receptor potential channel 4 (Mus musculus), Q9QUQ5; 310,000 compounds, 0.49% hits;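 active means B-score above 5 SD of library B-scores, and initial fluorescence ratio not above library mean plus 5 SD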;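 further: positive B-score marks a calcium rise read as TRPC4 activation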
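System – HEK293 cells stably co-expressing mouse TRPC4beta and mu-opioid receptor · Signal – Fluo4 calcium-sensitive dye fluorescence, kinetic, 1 Hz baseline · Benchmarks – buffer (low) and maximal DAMGO (high) · Read-out – B score of integrated fluorescence ratio per well · Incubation – dye loading 45 min room temperature, 110 s kinetic read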
TRPC6 activator: mouse TRPC6 channel activators, primary screen, cell-based, HEK293, membrane potential dye. HEK293-TRPC6 membrane potential dye fluorescence; active compounds read high. 310,000 compounds, 0.13% hits. Short transient receptor potential channel 6 (Mus musculus), Q61143. B-score at 10 µM;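 active means B-score of the integrated fluorescence ratio above library mean plus 3 SD, and starting fluorescence ratio within library mean plus 5 SD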;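 further: higher score means more depolarization so channel activation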
TRPC4 spec 2: second check of whether TRPC6 inhibitors also affect mouse TRPC4; shares compounds with TRPC6 inh; 920 compounds, 42% hits; inhibition, % at 10 µM; HEK293 TRPC4/MOR, membrane potential dye fluorescence; channel activated by saturating DAMGO dose;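 active means compounds whose fluorescence signal differed from control wells by over 3 SD, either direction, in both duplicate plates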
TRPC4 spec: mouse TRPC4 modulation by TRPC6 hits, confirmation, selectivity assay for TRPC6 inhibitor project, cell-based, HEK293 TRPC4/mu-opioid, membrane potential dye; shares compounds with TRPC6 inh; membrane potential fluorescence; activity change, negative = inhibition, % at 10 µM; 920 compounds, 61% hits; AID 2777, 2010;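 active means rise or fall in signal beyond 3 SD of buffer-only wells in both replicate plates, either sign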;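 further: integrated kinetic ratio of fluorescence range over baseline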
HEK293 MPD ctr 2-1: nonspecific membrane potential effects, parental HEK293, confirmation, counter-screen for TRPC6 inhibitor project, cell-based, second counter screen | shares compounds with TRPC6 inh | parental HEK293 membrane potential dye fluorescence; maximal acetylcholine challenge after compound addition | signal change vs control, % at 10 µM | 920 compounds, 31% hits | AID 2779, 2010;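 active means membrane potential signal moving either way by over 3 SD of the maximum-effect control, in both duplicate plates, meaning non-specific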
HEK293 MPD ctr-1: membrane potential modulation in parental HEK293, confirmation, counter-screen for TRPC6 inhibitor project, cell-based; parental HEK293 membrane potential dye fluorescence; 920 compounds, 60% hits; membrane potential signal change, % at 10 µM; AID 2780, 2010; shares compounds with TRPC6 inh;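 active means membrane potential signal shifting up or down by more than 3 SD of buffer-only wells, on both duplicate plates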
HEK293 MPD ctr-2: parental HEK293 membrane potential modulation, confirmation, counter-screen for TRPC6 modulator project, cell-based. 2,400 compounds, 51% hits. shares compounds with TRPC6 inh. membrane potential dye fluorescence. membrane potential signal change, % at 10 µM;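 active means membrane potential signal moves up or down beyond 5 SD from buffer-only wells, on both duplicate plates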
HEK293 MPD ctr 2-2: second check of TRPC6 modulator effects in parental HEK293 cells. inhibition, % at 10 µM. shares compounds with TRPC6 inh. 2,400 compounds, 14% hits. AID 488926. membrane potential dye fluorescence; after compound, maximal acetylcholine stimulation;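 active means membrane potential signal drops by more than 5 SD from the mean control signal, in both duplicate plates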;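 further: plate controls were acetylcholine ECmax control wells for no effect and buffer only wells for full effect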
TRPC4 ctr mod: TRPC4 modulation by TRPC6 hit compounds, confirmation, selectivity assay for TRPC6 modulator project, cell-based, HEK293 TRPC4/mu-opioid, membrane potential dye, mouse; shares compounds with TRPC6 inh; membrane potential fluorescence; percent change from control (negative = decrease, positive = increase), % at 10 µM; 2,400 compounds, 69% hits;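 active means membrane potential signal moved up or down beyond 5 SD of buffer control wells, in both duplicate plates, actives on both sides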;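 further: plate controls were assay buffer wells for no effect and DAMGO maximal-effect wells for full effect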
TRPC4/MOR inh 2: second selectivity test of TRPC6 modulators against mouse TRPC4; HEK293 TRPC4/mu-opioid, membrane potential dye fluorescence; stimulated with maximal-effect DAMGO; 2,400 compounds, 55% hits; inhibition, % at 10 µM; shares compounds with TRPC6 inh;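 active means drop in membrane potential signal beyond 5 SD of the control wells in both duplicate plates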;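 further: TRPC4 counter screen for TRPC6 hits run under conditions tuned for TRPC6 not TRPC4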
TRPC6 inh conf: mouse TRPC6 channel inhibitors, confirmation, HEK293 cells, membrane potential dye, duplicate; shares compounds with TRPC6 inh; ACh-evoked depolarization; inhibition, % at 10 µM; 3,300 compounds, 43% hits;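 active means fluorescence ratio falls more than 5 SD below the full-stimulation control mean, in both duplicate runs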;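 further: integrated fluorescence ratio of peak minus minimum over baseline after agonist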
TRPC6 act confirm: mouse TRPC6 channel activators, confirmation, HEK293 cells, membrane potential dye, duplicate | HEK293-TRPC6 membrane potential dye fluorescence, FDSS | activation, % at 10 µM | shares compounds with TRPC6 inh | 2,800 compounds, 11% hits;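 active means ratio signal rise beyond 5 SD above unstimulated control wells' mean, seen in both duplicate runs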;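 further: plate controls were buffer EC0 wells for no effect and acetylcholine ECmax response for full effect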
* hit, by the source's call; i = inactive; · = not tested or not shown. Rows were chosen to be rich in hits. Some 2.3% of all compounds tested hit in one or more screens of this group.

SMILES | TRPC6 inh | TRPC4 potent | TRPC4 block | TRPC4 agonist | TRPC6 activator | HEK293 MPD ctr-2 | HEK293 MPD ctr 2-2 | TRPC4 ctr mod | TRPC4/MOR inh 2 | TRPC6 inh conf | TRPC6 act confirm | others
Cc1[nH]c2ccccc2c1C(=O)C(=O)Nc1ccc2c(c1)OCO2 | i | i | i | i | i | · | · | · | · | · | ·
COc1cc(OC)c2c(C)cc(=O)oc2c1C(CCN1CCOCC1)c1ccc(N(C)C)cc1 (stereo unspecified) | -5.3* | i | i | i | i | -141.0%* | i | -28.5%* | 52.0%* | 42.0%* | i
COc1ccccc1NC(=O)CN1CCN(CC(=O)Nc2ccc(F)cc2F)CC1 | i | i | i | i | i | · | · | · | · | · | ·
CCOC(=O)CCn1nc(-c2ccc(C)cc2)c2ccccc2c1=O | -5.55* | i | i | i | i | 179.5%* | i | 41.5%* | i | 53.5%* | ·
Cn1c(=O)[nH]c(=O)c2c1nc(N1CCCCCC1)n2CCN1CCCCCC1 | -6.62* | i | i | i | i | · | · | · | · | i | i | TRPC4 spec 2=54.0%*;TRPC4 spec=-10.7%*;HEK293 MPD ctr 2-1=i;HEK293 MPD ctr-1=-217.5%*
CCCCC(C(=O)NC1CCCC1)N(C(=O)c1snc(C(N)=O)c1N)c1ccc(F)cc1 (stereo unspecified) | i | i | i | i | i | · | · | · | · | · | ·
COc1ccccc1/C=C/CN1CCC(Oc2ccc(C(=O)N3CCCCC3)cc2)CC1 | -5.76* | i | i | i | i | 240.0%* | i | 21.5%* | 79.5%* | 51.0%* | ·
O=C(CN(Cc1ccco1)C(=O)CNS(=O)(=O)c1ccc(F)cc1)NCCc1ccccc1 | -5.29* | i | i | i | i | i | i | 12.5%* | i | i | i
COc1cccc(CNC(=O)Cc2ccc(OC)c(S(=O)(=O)N3CCOCC3)c2)c1 | i | i | i | i | i | · | · | · | · | · | ·
CC(C)(C)n1nnnc1C(c1ccccc1)N1CCc2ccccc2C1 (stereo unspecified) | -7.57* | i | i | i | i | · | · | · | · | i | i | TRPC4 spec 2=i;TRPC4 spec=12.4%*;HEK293 MPD ctr 2-1=i;HEK293 MPD ctr-1=6.8%*
Cc1cccn2cc(-c3ccc4c(c3)NC(=O)CO4)nc12 | -5.93* | i | i | i | i | -84.5%* | i | -16.0%* | i | i | i
CCCCSc1nc2sc3c(c2c(=O)n1-c1ccccc1)CCN(C)C3 | i | i | i | i | i | · | · | · | · | · | ·
Cc1cc(N2CCCCC2)nc2ccc(NC(=O)CCC(=O)NCCC(C)C)cc12 | -8.01* | i | i | i | i | · | · | · | · | i | i | TRPC4 spec 2=i;TRPC4 spec=-16.1%*;HEK293 MPD ctr 2-1=224.5%*;HEK293 MPD ctr-1=-227.5%*
COC(=O)c1ccccc1NC(=O)CN1CCc2ccccc2C1 | i | i | i | i | i | · | · | · | · | · | ·
C=C(C)CSc1nc2sc3c(c2c(=O)n1C1CCCCC1)CCN(C)C3 | -7.53* | i | i | i | i | i | i | -20.0%* | i | i | i
CCCc1cc(NCCCCO)n2c(nc3ccccc32)c1C#N | i | i | i | i | i | · | · | · | · | · | ·
CCOC(=O)C1CCCN(C(=O)CCNS(=O)(=O)c2cc(Br)cnc2N)C1 (stereo unspecified) | i | i | i | i | i | · | · | · | · | · | ·
Cc1nn(C)c(C(=O)N/N=C/c2ccc(C(F)(F)F)cc2)c1[N+](=O)[O-] | -5.78* | i | i | i | i | i | i | -13.5%* | i | i | i
CCc1sc(C(=O)Nc2cccnc2)cc1Br | i | i | i | i | i | · | · | · | · | · | ·
O=C(Cc1ccc(Br)cc1)Nc1ccccc1Sc1ccccc1 | i | i | i | i | i | · | · | · | · | · | ·
OC(c1cc(-c2ccc(C(F)(F)F)cc2)nc(C(F)(F)F)c1)C1CCCCN1 (stereo unspecified) | -5.92* | i | i | 43* | i | i | 57.0%* | -10.0%* | 53.5%* | i | i
COC(=O)c1ccc(CN2CCC(Oc3ccc(C(=O)N4CCCCC4)cc3)CC2)cc1 | -5.72* | i | i | i | i | 139.5%* | i | 15.0%* | i | 45.5%* | ·
NC(=O)N=Nc1c(O)n(Cc2ccccc2)c2ccc(Br)cc12 | i | i | i | i | i | · | · | · | · | · | ·

Screens from PubChem.
